From PubChem
697 NFkB inh – inhibitors of PMA/ionomycin-induced NF-kB reporter, 697 cells, primary screen, B-cell NF-kB inhibitor project, cell-based, luminescence, uHTS; 697 B-cell NF-kB luciferase reporter, 16 h; inhibition, % at 4 µM; hit rate 0.33% among 330,000; in the data active = inhibition above about 35%
T cruzi repl – inhibitors of intracellular T. cruzi growth, primary screen, luminescence, NIH3T3 host cells; hit rate 1.4% among 300,000; inhibition, % (concentration not given with the values); T. cruzi beta-gal in NIH3T3, 90 h;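 active = mean inhibition across valid replicates above about 55%, limit read from the data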;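 also: signal also drops with host cell toxicity which is not excluded here; 0% = plate median of DMSO wells and 100% = zero luminescence signal; higher percent means less beta-gal luminescence so fewer parasites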
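System – NIH/3T3 host cells with β-galactosidase reporter T. cruzi · Doses – single 50 nL compound addition per well in DMSO · Reagent – 5000 T. cruzi trypomastigotes/well · Medium – Low-serum DMEM with 2% FBS · Timing – ≥90 h infection period, 3 h prior cell attachment · Evaluation – parasite load inhibition, % · Technique – GalScreen luminescence, 60 min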
HSF1 activator – HSF-1 activators, primary screen, NIH3T3-HGL cells, MG132 stress, luminescence, single point; NIH3T3-HGL HSF-1 luciferase reporter, 8 h; 100% = twice DMSO control signal; activation, % at 9 µM; hit rate 1.7% among 300,000; AID 504408, 2011;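 active = mean replicate activation of at least 50% with a set share of replicates each reaching 50%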;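 also: 0% = median of the neutral control wells and 100% = twice that signal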
GPR7 antagonist – GPR7 receptor antagonists, primary screen, cell-based, fluorescence, single concentration; inhibition, % at 4.4 µM; hit rate 1.1% among 290,000; Neuropeptides B/W receptor type 1 (Homo sapiens), P48145; AID 1861, 2009; GPR7-expressing cells, fluorescence antagonist assay; in the data active = inhibition above about 16%, passing the limit was not always enough;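 also: cells stimulated with the agonist NPW; 0% = agonist with vehicle and 100% = vehicle without agonist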
Target sequence (P48145 whole entry, looked up): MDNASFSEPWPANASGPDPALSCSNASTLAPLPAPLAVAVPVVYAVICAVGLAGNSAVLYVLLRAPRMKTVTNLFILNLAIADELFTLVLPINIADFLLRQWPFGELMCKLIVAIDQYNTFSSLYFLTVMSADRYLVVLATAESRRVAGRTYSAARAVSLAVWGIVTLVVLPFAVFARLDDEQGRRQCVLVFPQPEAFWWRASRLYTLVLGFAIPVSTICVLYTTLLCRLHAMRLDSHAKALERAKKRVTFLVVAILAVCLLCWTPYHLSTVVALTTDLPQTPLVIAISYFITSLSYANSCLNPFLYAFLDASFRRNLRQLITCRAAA
HSF1 inh – HSF1 inhibitors in luciferase reporter cells, primary screen, cell-based, NIH3T3, luminescence | hit rate 0.77% among 300,000 | AID 2098, 2009 | NIH3T3-HGL HSE-luciferase, MG132-induced, luminescence 8 h; hits give low values | activity change, negative = inhibition, % at 7.5 µM (by protocol);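 active = more than half of replicate wells show activity change below -50%, luminescence cut by over half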;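 also: luciferase reports HSF-1 transcriptional activity via heat shock element; 0% = median of DMSO wells and -100% = zero luminescence signal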
Jurkat NFkB inh – inhibitors of induced NF-kB luciferase reporter, primary screen, TCR NF-kB activation inhibitor project, cell-based, luminescence, uHTS; Jurkat, PMA/ionomycin-induced NF-kB luciferase reporter; inhibition, % at 4 µM; hit rate 0.53% among 330,000; in the data active = inhibition above about 50%
GPR7 antag cf – GPR7 receptor antagonists, confirmation, cell-based, fluorescence, single concentration | hit rate 52% among 2,400 | GPR7-expressing cells, calcium fluorescence antagonist mode | shares compounds with GPR7 antagonist | inhibition, % at 4.4 µM; in the data active = inhibition above about 24%;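 also: stimulated with the GPR7 agonist NPW; 0% = agonist plus vehicle and 100% = vehicle alone without agonist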
MCHR1 antagonist – MCHR1 antagonists in cells, counter-screen for GPR7 antagonist project, cell-based, fluorescence, human; MCHR1-expressing cells, fluorescence antagonist assay; hit rate 62% among 2,400; inhibition, % at 4.4 µM; shares compounds with GPR7 antagonist; AID 2148, 2009; in the data active = inhibition above about 22%;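 also: 0% = vehicle with agonist and 100% = vehicle without agonist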
Starred values were filed as active, the others as inactive; ? = inconclusive; . = no result shown. An excerpt weighted towards active compounds, which were near 4.8% of everything screened.

SMILES	697 NFkB inh	T cruzi repl	HSF1 activator	GPR7 antagonist	HSF1 inh	Jurkat NFkB inh	others
CC1=CC(=C2C(=O)c3ccccc3C2=O)C=C(C)N1C	-12	9	23	20	14	-25
CCC(=O)N1CCN(c2ccccc2NC(=O)COc2ccc(C(C)C)cc2)CC1	-36	4	-1	27*	8	5	GPR7 antag cf=18;MCHR1 antagonist=21
COc1cccc(C(=O)Nc2cccc3ccccc23)c1OC	-13	-12	-2	-14	-2	-11
CC(C)N(C1=N/C(=C\c2ccco2)C(=O)N1c1ccccc1)C(C)C	22	17	1	-8	4	8
CC(C)C(NC(=O)Cc1ccccc1)C(=O)N1CCN(c2cccc(Cl)c2)CC1 (stereo not drawn)	-16	.	.	.	.	14
O=C(CC(C(=O)N1CCc2ccccc21)n1ccnc1)NCC1CCCO1 (stereo not drawn)	15	-9	-5	24*	-7	13	GPR7 antag cf=4;MCHR1 antagonist=4
Cc1ncc([N+](=O)[O-])n1CC(=O)Nc1cc(Cl)ccc1Cl	22	6	20	4	4	10
O=C(Oc1ccc(C(=S)N2CCCCC2)cc1)c1ccccc1	-13	17	2	26*	1	-21	GPR7 antag cf=55*;MCHR1 antagonist=56*
O=C(CSc1nc(C(F)(F)F)cc(=O)[nH]1)NCc1ccc2c(c1)OCO2	6	-8	-4	.	-6	7
Cc1nc([N+](=O)[O-])c(N2CCN(Cc3ccccc3)CC2)n1Cc1ccccc1	-23	43	1	6	-1	-10
COc1ccc(C(CNC(=O)c2ccc(S(=O)(=O)N3CCCC3)cc2)N2CCOCC2)cc1 (stereo not drawn)	20	-5	10	-1	-10	-6
COC(=O)C1CN(C(=O)COc2cc(C)cc(C)c2)c2ccccc2O1 (stereo not drawn)	-4	-7	44	18	2	-21
O=C(NN=C1CCCCCCC1)c1ccc2ccccc2n1	1	-11	1	0	-2	-18
CCCCn1c(N)c(N(CCOC)C(=O)CCNC(=O)c2ccccc2Cl)c(=O)[nH]c1=O	-30	4	2	26*	0	-9	GPR7 antag cf=-4;MCHR1 antagonist=-2
O=C(c1ccccc1NS(=O)(=O)c1cccc2cccnc12)N1CCOCC1	-22	-4	-6	-11	-1	-11
COc1cccc(/C=C/c2ccc3cccc(O)c3n2)c1	-239	?	4	-20	-7	-112
Cc1nc(C)c(C(=O)Nc2ccccc2)s1	-13	-4	18	22*	5	-29	GPR7 antag cf=3;MCHR1 antagonist=-5
CC(C)CNc1ncnc2c1cnn2Cc1ccccc1Cl	-13	8	-1	38*	-2	-8	GPR7 antag cf=36*;MCHR1 antagonist=24*
S=C(Nc1ccc(Cl)c(Cl)c1)NC1CCN(Cc2ccccc2)CC1	-22	44	5	33*	3	0	GPR7 antag cf=70*;MCHR1 antagonist=94*
CCC(C)Sc1nc2c(c(=O)[nH]1)C(c1cccs1)C1=C(CCCC1=O)N2 (stereo not drawn)	28	-6	-1	32*	-3	5	GPR7 antag cf=25*;MCHR1 antagonist=30*
Cc1cccc(N2CCN(S(=O)(=O)c3ccc4c(c3)CC(C)N4C(=O)C3CC3)CC2)c1C (stereo not drawn)	-10	-5	-10	28*	-4	11	GPR7 antag cf=29*;MCHR1 antagonist=44*
COc1ccc(/C=C2/SC(=S)N(CCCC(=O)Nc3ccccc3C(=O)O)C2=O)cc1	32	3	-29	2	-30	18
N/C(=N\OC(=O)COc1ccc(Cl)cc1Br)c1cccnc1	-75	14	42	24*	39	-104	GPR7 antag cf=6;MCHR1 antagonist=18
COc1ccccc1/C=N/NC(=O)c1ccccc1Cl	4	-4	-5	18	-3	-7
CC(C)(O)c1cc2ccc(C#CCCN3C(=O)c4ccccc4C3=O)cc2c(=O)o1	1	.	.	.	.	-3
